# From ChEMBL document CHEMBL1926589, “2-Anilinonicotinyl linked 2-aminobenzothiazoles and [1,2,4]triazolo[1,5-b] [1,2,4]benzothiadiazine conjugates as potential mitochondrial apoptotic inducers” (Bioorg Med Chem, 2011)
# Active and inactive are the calls of the source. No cut-off for these calls is given here.
# Tests used:
# [1] = tested on: SiHa; experiment: Induction of apoptosis in human SiHa cells assessed as DNA ladder formation at 10 uM after 24 hrs by agarose gel electrophoresis; type: functional, cell-based
# How it was run: (§1)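 Cells treated 24 h, then 2 x 10^6 cells lysed (Triton X-100 buffer, pH 8.0) with RNase at 37 °C for 90 min and proteinase-K at 50 °C for 1 h. DNA phenol/chloroform-extracted and ethanol-precipitated, then run on 1.8% agarose at 50 V for 1.5 h in TAE. Ladders viewed under UV.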
# [2] = tested on: HeLa; experiment: Induction of apoptosis in human HeLa cells assessed as DNA ladder formation at 10 uM after 24 hrs by agarose gel electrophoresis; type: functional, cell-based; how it was run: as §1
# [3] = tested on: HL-60; experiment: Induction of apoptosis in human HL60 cells assessed as formation of apoptotic bodies at 1 uM after 24 hrs by scanning electron microscopy; type: functional, cell-based
# How it was run: (§2)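 HL-60 cells at 2 x 10^5/ml in 10% FCS medium exposed to 0.5 or 1 µM for 6–48 h; DMSO vehicle controls. Cells fixed in 2.5% glutaraldehyde in 0.1 M phosphate (pH 7.2) at 4 °C for 1 h, post-fixed in 1% OsO4 and ethanol-dehydrated. Critical-point dried, gold-coated, and imaged by SEM at 40 kV.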
# [4] = tested on: HL-60; experiment: Induction of apoptosis in human HL60 cells assessed as early apoptotic cells at 1 uM after 24 hrs using Annexin V-FITC and propidium iodide staining by flow cytometry relative to control; type: functional
# How it was run: (§3)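 HL-60 cells (1 x 10^5 per 1.5 mL) treated 24 h, washed twice in PBS and stained in binding buffer with annexin V-FITC and PI. Flow cytometry with FITC in FL-1 (530 nm) and PI in FL-2 (585 nm), using quadrant statistics: lower right taken as apoptotic, upper right as post-apoptotic necrotic. Representative of three independent experiments.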
# [5] = Growth inhibition of human 502713 cells at 10 uM by sulforhodamine B assay; type: functional; settings: read-out: GI
# How it was run: (§4)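 Single-dose 10 µM screen by sulforhodamine B assay, reported as percent inhibition of cell proliferation. Cells grown in medium with 10% heat-inactivated FBS at 37 °C, 5% CO2, and treated at about 70% confluence or in log phase. Compounds dissolved in DMSO; controls received vehicle (<0.5% v/v).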
# [6] = tested on: HL-60; experiment: Induction of NO production in human HL60 cells at 1 uM after 24 hrs using DAF-2DA fluorescent dye based flow cytometric analysis; type: functional, cell-based
# How it was run: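 HL-60 cells (1 x 10^5 per 1.5 mL) preloaded 30 min with 10 µM DAF-2-DA before treatment. After 24 h exposure, cells were washed and read by flow cytometry in FL-1 as NO-positive population. Mean ± SD of three independent experiments.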
# [7] = tested on: HL-60; experiment: Growth inhibition of human HL60 cells after 48 hrs by MTT assay; type: functional, cell-based; settings: HL-60, 48 h
# [8] = tested on: HL-60; experiment: Induction of apoptosis in human HL60 cells at 0.5 uM after 48 hrs by scanning electron microscopy; type: functional, cell-based; how it was run: as §2
# [9] = tested on: PC-3; experiment: Induction of apoptosis in human PC3 cells assessed as nuclear fragmentation at 1 uM after 24 hrs by DAPI staining-based fluorescence microscopy; type: functional, cell-based
# How it was run: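 HL-60 or PC-3 cells treated at 1 µM for 24 h. Air-dried smears fixed in methanol at −20 °C for 20 min and stained with DAPI (1 µg/mL) for 20 min at room temperature in the dark. Mounted in 90% glycerol/PBS and examined by fluorescence microscopy for nuclear morphology.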
# [10] = tested on: SiHa; experiment: Growth inhibition of human SiHa cells at 10 uM by sulforhodamine B assay; type: functional; settings: read-out: GI; how it was run: as §4
# [11] = tested on: HL-60; experiment: Induction of apoptosis in human HL60 cells assessed as blebbing of plasma membrane at 1 uM after 12 hrs by scanning electron microscopy; type: functional, cell-based; how it was run: as §2
# [12] = tested on: HL-60; experiment: Induction of apoptosis in human HL60 cells assessed as non-viable necrotic cells at 1 uM after 24 hrs using Annexin V-FITC and propidium iodide staining by flow cytometry relative to control; type: functional; how it was run: as §3
# [13] = tested on: HL-60; experiment: Induction of apoptosis in human HL60 cells assessed as PARP cleavage at 1 uM after 24 hrs by Western blotting; type: functional, cell-based
# How it was run: (§5)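 HL-60 cells treated 24 h and lysed in RIPA buffer on ice; protein measured by Bradford against a BSA standard. 50 µg resolved by SDS-PAGE and transferred to PVDF, blocked in 5% milk/TBST, then primary antibodies 1:1000 for 2 h and HRP secondary 1:1000 for 1 h. ECL detection with β-actin as loading control; bands quantified by densitometry.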
# [14] = tested on: SiHa; experiment: Growth inhibition of human SiHa cells after 48 hrs by MTT assay; type: functional, cell-based
# [15] = tested on: HL-60; experiment: Inhibition of NF-kappaB expression in human HL60 cells at 1 uM after 24 hrs by Western blotting; type: functional, cell-based; how it was run: as §5
# [16] = tested on: HL-60; experiment: Induction of apoptosis in human HL60 cells assessed as DNA ladder formation at 10 uM after 24 hrs by agarose gel electrophoresis; type: functional, cell-based; how it was run: as §1
# [17] = tested on: HL-60; experiment: Induction of apoptosis in human HL60 cells assessed as late apoptotic cells at 1 uM after 24 hrs using Annexin V-FITC and propidium iodide staining by flow cytometry relative to control; type: functional; how it was run: as §3
# [18] = tested on: HL-60; experiment: Induction of apoptosis in human HL60 cells assessed as decrease in size at 1 uM after 12 hrs by scanning electron microscopy; type: functional, cell-based; how it was run: as §2
# [19] = tested on: HL-60; experiment: Induction of apoptosis in human HL60 cells assessed as caspase9 activation using LEHD-AMC as substrate at 1 uM after 24 hrs by fluorimetry relative to control; type: functional
# How it was run: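 HL-60 cells (2 x 10^6) treated 24 h, washed and lysed. Caspase-3, -8 and -9 activities in lysates measured fluorometrically with a commercial caspase fluorescent assay kit. Two independent experiments, each in duplicate.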
# [20] = tested on: HL-60; experiment: Induction of apoptosis in human HL60 cells assessed as DNA ladder formation at 1 uM after 24 hrs by agarose gel electrophoresis; type: functional, cell-based; how it was run: as §1
# [21] = tested on: HL-60; experiment: Induction of apoptosis in human HL60 cells assessed as decrease in mitochondrial membrane potential at 1 uM after 24 hrs using rhodamine 123 staining by flow cytometry; type: functional; parameters: scale not given: the % may be the effect or the level left
# How it was run: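 HL-60 cells (1 x 10^5 per 1.5 mL) treated 24 h, then stained with rhodamine-123 (5 µg/mL final) for 1 h. Washed, and propidium iodide (5 µg/mL) added just before reading. FL-1 fluorescence from 10,000 events; percentage of low Rh-123 cells taken as loss of membrane potential. Mean ± SD, n=3.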
# [22] = tested on: HL-60; experiment: Induction of apoptosis in human HL60 cells assessed as increase of reactive oxygen species level at 1 uM after 24 hrs using DCFH-DA fluorescent dye based flow cytometric analysis relative to control; type: functional
# How it was run: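 HL-60 cells (1 x 10^5 per 1.5 mL) treated 24 h, then loaded with 10 µM H2DCFDA for 30 min at 37 °C. Washed twice in PBS and read in FL-1 (530 nm). Percentage of DCF-positive cells determined; mean ± SD of three experiments.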
# [23] = tested on: HL-60; experiment: Cell cycle arrest in human HL60 cells assessed as accumulation at G2/M phase at 1 uM after 24 hrs using propidium iodide staining by flow cytometry; type: functional, cell-based
# How it was run: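 HL-60 cells (1 x 10^5 per 1.5 mL) treated 24 h, then fixed in 70% cold ethanol at −20 °C overnight. RNase digestion (400 µg/ml) at 37 °C for 45 min, then propidium iodide (10 µg/ml) for 30 min. Flow cytometry on 10,000 events, FL2-A vs FL2-W, with doublet discrimination. Sub-G0 (hypodiploid) peak taken as apoptotic cells. Mean ± SD of three independent experiments.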
structure (smiles),measurement,setting,value
O=C(Nc1nc2ccc([N+](=O)[O-])cc2s1)c1cccnc1Nc1cc(F)c(F)c(F)c1,Activity,[1],inactive
same,Activity,[2],inactive
same,Activity,[3],Active
same,Activity,[4],15%
same,inhibition of growth at 10 µM,[5],80%
same,Activity,[6],inactive
same,IC50,[7],0.08 µM
same,Activity,[8],inactive
same,Activity,[9],Active
same,inhibition of growth at 10 µM,[10],70%
same,Activity,[11],Active
same,Activity,[12],47%
same,Activity,[13],Active
same,IC50,[14],36 µM
same,inhibition,[15],Active
same,Activity,[16],Active
same,Activity,[17],8%
same,Activity,[18],Active
same,fold change (FC),[19],2
same,Activity,[20],Active
same,Activity,[21],45%
same,Activity,[22],inactive
same,Activity,[23],inactive
